The results in this text go back to ChEMBL document CHEMBL3259640 (J Med Chem, 2014).

Series [1] can be described thus: Oral bioavailability in Sprague-Dawley rat at 20 mg/kg compound formulated with 1% methylcellulose in water by LC-MS/MS analysis. It counts as ADME, organism-based. The settings on record: in vivo. A digest of the protocol:
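Male Sprague–Dawley rats, n = 3. Blood drawn by preimplanted catheter over 24 h; plasma separated at 4 °C and deproteinated with acetonitrile. Drug measured by LC–MS/MS; parameters obtained by noncompartmental analysis.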

The test system of a further series is MDA-MB-231. As to the kind of experiment: Growth inhibition of human MDA-MB-231 cells. It counts as functional.
Series [2] concerns the target Fibroblast growth factor receptor 1 (Homo sapiens, UniProt P11362). As to the kind of experiment: Inhibition of FGFR1 (unknown origin) assessed as [33P] incorporation in substrate by TopCount microplate scintillation counting analysis.
A short description of series [3]: Growth inhibition of human RPTEC cells. It counts as cell-based.
In series [4] the target is Mast/stem cell growth factor receptor Kit (Homo sapiens, UniProt P10721). Nature of the series: Inhibition of Kit (unknown origin) assessed as [33P] incorporation in substrate by TopCount microplate scintillation counting analysis.
Series [5] relates to MDA-MB-468. As to the kind of experiment: Antiproliferative activity against human MDA-MB-468 cells assessed as cell viability after 96 hrs by CellTiter96 assay. Format: functional, cell-based. The settings on record: MDA-MB-468, 96 h.
Series [6] concerns the target T1, Kinetochore protein NDC80 homolog (Homo sapiens) (UniProt O14777).
T1 sequence (whole entry): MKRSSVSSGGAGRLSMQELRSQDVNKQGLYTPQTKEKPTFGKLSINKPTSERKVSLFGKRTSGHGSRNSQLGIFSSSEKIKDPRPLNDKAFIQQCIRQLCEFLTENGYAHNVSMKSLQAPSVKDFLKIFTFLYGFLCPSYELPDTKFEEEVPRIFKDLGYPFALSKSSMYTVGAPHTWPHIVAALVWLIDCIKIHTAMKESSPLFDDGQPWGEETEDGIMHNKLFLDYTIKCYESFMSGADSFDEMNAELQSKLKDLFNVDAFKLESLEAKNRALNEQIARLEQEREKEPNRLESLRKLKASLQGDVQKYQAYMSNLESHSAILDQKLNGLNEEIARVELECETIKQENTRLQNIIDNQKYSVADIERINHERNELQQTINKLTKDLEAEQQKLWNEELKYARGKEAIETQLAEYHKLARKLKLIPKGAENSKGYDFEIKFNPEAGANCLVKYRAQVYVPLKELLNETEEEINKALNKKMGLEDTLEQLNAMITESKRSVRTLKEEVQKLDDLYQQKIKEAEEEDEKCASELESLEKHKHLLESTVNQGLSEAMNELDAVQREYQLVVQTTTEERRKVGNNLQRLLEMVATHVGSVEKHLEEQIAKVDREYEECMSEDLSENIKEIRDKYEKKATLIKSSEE
As to the kind of experiment: Inhibition of Hec1/Nek2 interaction in human K562 cells assessed as reduction in coimmunoprecipitated Hec1 level at 100 nM after 16 hrs by co-immunoprecipitation assay. Format: cell-based.

Series [7] is described as follows: Growth inhibition of human WI38 cells. Format: cell-based. To be noted: WI-38 cells.
For a further series, the system named is K562. As to the kind of experiment: Antiproliferative activity against human K562 cells assessed as cell viability after 96 hrs by CellTiter96 assay. Format: functional, cell-based. To be noted: K562, 96 h.
In another series the test system is Mus musculus. As to the kind of experiment: Toxicity in BALB/c nu/nu mouse xenografted with human MDA-MB-231 cells assessed as body weight loss at 150 mg/kg, po bid for 28 days. Format: organism-based. Also noted: dose 150 mg/kg, route oral. The settings on record: in vivo, 672 h. A digest of the protocol: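 Female BALB/c nu/nu mice, 5–8 weeks old, implanted subcutaneously in the right flank with 1 × 10⁷ MDA-MB-231 cells in matrigel. Treatment began at about 100 mm³ tumor volume; 5 mice per group. Dosing for 28 days: IV 20 mg/kg once daily or PO 150 mg/kg twice daily, in 5% DMSO/10% Cremophor in H₂O; vehicle controls included. Body weight and tumor size (caliper) recorded every 2 days.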
On the technique in general: A xenograft is tissue or cells of one species grown in another, often human tumour cells in immunodeficient mice.

Series [8] concerns the target T1, Kinetochore protein NDC80 homolog (Homo sapiens). As to the kind of experiment: Inhibition of Hec1/Nek2 interaction in human K562 cells assessed as reduction in coimmunoprecipitated Hec1 level at 100 nM after 16 hrs by co-immunoprecipitation assay in presence of 500 nM proteasome inhibitor MG132. Format: cell-based.
Series [9] can be described thus: AUC in Sprague-Dawley rat at 2 mg/kg, iv compound formulated with 5% DMSO, 10% cremophor and 85% water by LC-MS/MS analysis. Format: ADME, organism-based. Also noted: dose 2 mg/kg, route intravenous. To be noted: plasma.
For series [10], the target named is Serine/threonine-protein kinase Chk1 (Homo sapiens, UniProt O14757). Nature of the series: Inhibition of CHK1 (unknown origin) assessed as [33P] incorporation in substrate by TopCount microplate scintillation counting analysis.
The test system of series [11] is MDA-MB-468. Nature of the series: Induction of mitotic abnormalities in human MDA-MB-468 cells assessed as increase in proportion of cells displaying multipolar spindles after 48 hrs by immunofluorescent staining based microscopy. Format: functional, cell-based.
The nature of series [12]: Solubility of the compound in phosphate buffered saline containing 1% DMSO at pH 7.4 after 2 hrs by HPLC analysis. Format: physicochemical.
Series [13] deals with Vascular endothelial growth factor receptor 2 (Homo sapiens, UniProt P35968). Nature of the series: Inhibition of VEGFR2 (unknown origin) assessed as [33P] incorporation in substrate by TopCount microplate scintillation counting analysis.
Series [14] relates to MDA-MB-468. As to the kind of experiment: Induction of mitotic abnormalities in human MDA-MB-468 cells assessed as proportion of cells displaying multipolar spindles at 100 nM after 48 hrs by immunofluorescent staining based microscopy (reference value: […]). Format: functional.
Series [15] deals with T1, Kinetochore protein NDC80 homolog (Homo sapiens). Nature of the series: Inhibition of Hec1/Nek2 interaction in human K562 cells assessed as induction of Nek2 degradation after 24 hrs by western blot analysis. Format: cell-based. A digest of the protocol:
(§1)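 K562 cells exposed to DMSO or to 10, 100 or 1000 nM for 24 h. Nek2 and Hec1 detected by western blot in SDS sample buffer lysates, with actin as loading control and ECL detection.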

Series [16] addresses Epidermal growth factor receptor (Homo sapiens, UniProt P00533, T790M). Nature of the series: Inhibition of EGFR T790M mutant (unknown origin) assessed as [33P] incorporation in substrate by TopCount microplate scintillation counting analysis. Format: protein assay.
Series [17] has as its target T1, Kinetochore protein NDC80 homolog (Homo sapiens). Nature of the series: Inhibition of Hec1/Nek2 interaction in human K562 cells assessed as induction of Nek2 degradation at 10 nM after 24 hrs by western blot analysis. It counts as cell-based. A digest of the protocol:
as §1
(In general: In western blotting, separated proteins are transferred to a membrane and probed.)

The next series addresses Aurora kinase A (Homo sapiens, UniProt O14965). Nature of the series: Inhibition of aurora A (unknown origin) assessed as [33P] incorporation in substrate by TopCount microplate scintillation counting analysis.

In brackets after ≈: the same amount, converted by molar mass. Activity calls are given as the source filed them. The calls are words filed in the database; no cut-off is given here.

Serine/threonine-protein kinase Chk1, sequence (O14757 whole entry): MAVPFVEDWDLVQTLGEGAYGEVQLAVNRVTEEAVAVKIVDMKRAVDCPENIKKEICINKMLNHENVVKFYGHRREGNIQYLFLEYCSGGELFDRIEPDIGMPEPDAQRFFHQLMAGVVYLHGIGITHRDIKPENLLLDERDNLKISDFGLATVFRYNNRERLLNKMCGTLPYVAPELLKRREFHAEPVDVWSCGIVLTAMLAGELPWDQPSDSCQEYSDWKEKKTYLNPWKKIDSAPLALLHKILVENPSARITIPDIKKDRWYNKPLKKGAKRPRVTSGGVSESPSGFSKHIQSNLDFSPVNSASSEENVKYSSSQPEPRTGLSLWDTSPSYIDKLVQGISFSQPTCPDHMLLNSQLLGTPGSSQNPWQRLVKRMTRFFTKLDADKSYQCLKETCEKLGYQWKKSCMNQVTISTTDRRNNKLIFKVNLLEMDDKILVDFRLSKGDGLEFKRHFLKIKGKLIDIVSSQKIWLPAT
Mast/stem cell growth factor receptor Kit, sequence (P10721 whole entry): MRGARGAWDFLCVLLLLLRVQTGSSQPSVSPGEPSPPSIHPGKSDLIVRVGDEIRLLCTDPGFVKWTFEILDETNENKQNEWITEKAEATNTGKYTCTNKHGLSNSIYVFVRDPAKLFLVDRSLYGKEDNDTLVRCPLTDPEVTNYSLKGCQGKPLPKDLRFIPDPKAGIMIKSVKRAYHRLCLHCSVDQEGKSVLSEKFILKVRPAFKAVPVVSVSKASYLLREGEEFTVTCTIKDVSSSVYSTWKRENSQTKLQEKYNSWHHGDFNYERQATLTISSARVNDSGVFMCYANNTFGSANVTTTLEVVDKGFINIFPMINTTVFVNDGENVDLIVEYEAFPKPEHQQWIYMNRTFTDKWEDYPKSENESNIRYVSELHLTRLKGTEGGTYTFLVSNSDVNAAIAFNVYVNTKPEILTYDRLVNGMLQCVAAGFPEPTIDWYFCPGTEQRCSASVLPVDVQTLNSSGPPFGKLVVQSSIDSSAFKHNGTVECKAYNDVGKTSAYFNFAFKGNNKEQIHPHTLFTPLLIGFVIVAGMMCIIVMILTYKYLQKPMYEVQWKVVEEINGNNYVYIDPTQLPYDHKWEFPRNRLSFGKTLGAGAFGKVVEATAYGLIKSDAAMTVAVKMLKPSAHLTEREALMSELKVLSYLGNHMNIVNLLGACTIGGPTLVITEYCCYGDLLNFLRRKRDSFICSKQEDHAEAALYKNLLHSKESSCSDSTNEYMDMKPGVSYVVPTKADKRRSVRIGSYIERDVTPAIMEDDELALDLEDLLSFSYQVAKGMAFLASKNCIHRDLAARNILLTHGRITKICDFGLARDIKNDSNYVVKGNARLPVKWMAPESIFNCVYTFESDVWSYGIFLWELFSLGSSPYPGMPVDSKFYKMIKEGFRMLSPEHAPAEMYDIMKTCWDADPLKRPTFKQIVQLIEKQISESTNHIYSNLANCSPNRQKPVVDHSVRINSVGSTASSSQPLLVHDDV
Fibroblast growth factor receptor 1, sequence (P11362 whole entry): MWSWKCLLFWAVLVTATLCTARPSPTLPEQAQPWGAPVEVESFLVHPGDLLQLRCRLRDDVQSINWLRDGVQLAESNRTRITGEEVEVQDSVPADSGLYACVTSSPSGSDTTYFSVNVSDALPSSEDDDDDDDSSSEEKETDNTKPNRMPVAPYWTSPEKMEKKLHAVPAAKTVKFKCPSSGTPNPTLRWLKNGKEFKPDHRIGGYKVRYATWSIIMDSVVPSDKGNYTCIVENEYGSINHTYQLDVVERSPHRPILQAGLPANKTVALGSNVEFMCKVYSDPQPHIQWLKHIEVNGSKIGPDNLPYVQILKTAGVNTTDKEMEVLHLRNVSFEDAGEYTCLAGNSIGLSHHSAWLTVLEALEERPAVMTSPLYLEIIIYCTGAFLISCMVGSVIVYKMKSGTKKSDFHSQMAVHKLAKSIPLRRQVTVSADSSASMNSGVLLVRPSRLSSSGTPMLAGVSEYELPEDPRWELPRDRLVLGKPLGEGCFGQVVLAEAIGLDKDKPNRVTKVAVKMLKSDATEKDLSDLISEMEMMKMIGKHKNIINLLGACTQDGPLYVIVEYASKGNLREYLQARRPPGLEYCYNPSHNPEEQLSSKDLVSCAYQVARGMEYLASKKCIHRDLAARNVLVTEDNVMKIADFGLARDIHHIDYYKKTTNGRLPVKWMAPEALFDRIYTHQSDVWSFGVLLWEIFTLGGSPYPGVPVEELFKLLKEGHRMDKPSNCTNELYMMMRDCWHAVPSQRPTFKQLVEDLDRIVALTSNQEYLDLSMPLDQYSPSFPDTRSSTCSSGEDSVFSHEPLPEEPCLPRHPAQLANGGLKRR
Vascular endothelial growth factor receptor 2, sequence (P35968 whole entry): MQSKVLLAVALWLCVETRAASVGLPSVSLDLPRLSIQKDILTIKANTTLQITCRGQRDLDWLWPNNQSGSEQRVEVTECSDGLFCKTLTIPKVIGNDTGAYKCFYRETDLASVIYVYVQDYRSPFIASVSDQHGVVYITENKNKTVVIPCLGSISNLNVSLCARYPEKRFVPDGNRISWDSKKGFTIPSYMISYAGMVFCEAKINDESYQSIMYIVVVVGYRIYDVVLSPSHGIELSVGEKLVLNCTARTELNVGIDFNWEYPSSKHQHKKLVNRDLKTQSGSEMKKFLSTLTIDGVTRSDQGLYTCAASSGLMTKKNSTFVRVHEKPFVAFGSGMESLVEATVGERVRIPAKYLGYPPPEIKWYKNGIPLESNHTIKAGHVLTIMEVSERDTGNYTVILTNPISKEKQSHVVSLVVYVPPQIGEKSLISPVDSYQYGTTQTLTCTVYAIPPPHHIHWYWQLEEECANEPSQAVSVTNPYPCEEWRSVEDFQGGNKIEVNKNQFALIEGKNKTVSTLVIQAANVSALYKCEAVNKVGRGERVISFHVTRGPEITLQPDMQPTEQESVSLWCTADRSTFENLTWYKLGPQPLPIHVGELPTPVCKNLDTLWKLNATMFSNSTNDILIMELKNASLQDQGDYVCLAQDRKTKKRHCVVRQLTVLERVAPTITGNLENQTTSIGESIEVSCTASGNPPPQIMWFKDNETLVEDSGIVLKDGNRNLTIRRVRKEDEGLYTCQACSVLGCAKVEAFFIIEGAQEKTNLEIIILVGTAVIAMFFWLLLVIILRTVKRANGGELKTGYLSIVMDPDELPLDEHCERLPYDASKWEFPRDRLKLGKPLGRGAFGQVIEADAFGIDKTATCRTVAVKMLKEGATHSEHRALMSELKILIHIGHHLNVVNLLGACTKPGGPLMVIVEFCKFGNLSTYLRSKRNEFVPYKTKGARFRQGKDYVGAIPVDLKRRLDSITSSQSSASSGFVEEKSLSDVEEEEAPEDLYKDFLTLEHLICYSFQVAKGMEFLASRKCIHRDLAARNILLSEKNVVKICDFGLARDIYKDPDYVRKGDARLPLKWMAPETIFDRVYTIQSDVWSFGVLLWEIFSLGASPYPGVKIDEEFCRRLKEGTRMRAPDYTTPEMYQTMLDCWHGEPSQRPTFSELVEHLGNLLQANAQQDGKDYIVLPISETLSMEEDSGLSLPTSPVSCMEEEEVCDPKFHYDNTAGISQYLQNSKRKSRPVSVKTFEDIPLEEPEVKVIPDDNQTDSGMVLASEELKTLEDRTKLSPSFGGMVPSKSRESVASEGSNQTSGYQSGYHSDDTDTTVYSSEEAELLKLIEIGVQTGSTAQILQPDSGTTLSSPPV
Aurora kinase A, sequence (O14965 whole entry): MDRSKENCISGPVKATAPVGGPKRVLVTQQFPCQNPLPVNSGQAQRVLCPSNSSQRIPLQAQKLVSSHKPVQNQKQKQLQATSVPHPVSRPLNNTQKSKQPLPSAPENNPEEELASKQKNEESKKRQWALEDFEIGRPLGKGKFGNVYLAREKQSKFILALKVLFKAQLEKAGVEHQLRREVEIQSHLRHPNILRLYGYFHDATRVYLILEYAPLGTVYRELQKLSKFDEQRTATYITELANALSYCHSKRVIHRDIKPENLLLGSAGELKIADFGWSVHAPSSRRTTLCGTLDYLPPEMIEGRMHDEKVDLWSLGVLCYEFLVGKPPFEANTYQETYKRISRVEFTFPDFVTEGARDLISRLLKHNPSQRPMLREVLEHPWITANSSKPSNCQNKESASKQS

What is called bioavailability is the share of a dose that reaches the circulation, judged against a reference dose that is usually intravenous. A higher bioavailability goes with much systemic uptake. The term GI50 denotes the concentration at which growth is held to half of that of the control. Read a high GI50 as less potent growth inhibition. As usually defined, the IC50 is the midpoint of a concentration-inhibition curve. The AUC is the area under the concentration-time curve, a measure of exposure. High values mean more exposure, low ones less exposure. Usually solubility (kinetic) stands for the concentration staying in solution when a stock, usually in DMSO, is diluted into the medium. As to `COc1ccc(Oc2cc(C)c(-c3csc(NC(=O)c4ccnc(F)c4)n3)c(C)c2)cc1`, the bioavailability in series [1] was 4.6%. The GI50 was 0.0398 µM in the series on MDA-MB-231, above 9 µM in [3] and above 9 µM in series [7]. Moreover, the IC50 in series [2] was above 10 µM; in series [4], above 10 µM; in the series on MDA-MB-468 [5] it was 0.04 µM; in the series with K562, 0.0163 µM; in series [10], above 10 µM; in [13] it was above 10 µM. Moreover, the IC50 (in [16]; at Aurora kinase A) was above 10 µM each time. Moreover, the inhibition entry in series [6] and in [8] was “Active” in each case. Moreover, the Activity is below 5% with Mus musculus, “Dose-dependent effect” with MDA-MB-468 [11], 29.1% in the series with MDA-MB-468 [14] and “Dose-dependent effect” in [15]. For the same compound, in series [9], the AUC was determined as 64.9 µM·h. In addition, in series [12], the solubility (kinetic) at 2 h was 0.19 µM (≈ 0.0854 µg/mL). The result in [17] was inactive.
